Experimental data: publication PMC6957261 (Biochimica et biophysica acta. Biomembranes, 2018)

Assays:
Assay in all cases: Membrane translocation by confocal microscopy in living LNCaP cells
Assay type in all cases: cell-based
[1] = biological target: GFP-tagged wild type PKCθ (Homo sapiens, UniProt Q04759)
How it was run: (§1)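 Full-length PKCθ constructs in pEGFP-N1 transfected into LNCaP cells 48 h after plating (RPMI 1640, 10% FBS, 37 °C). After 24 h, PMA is added in phenol red-free DMEM/1% FBS. Live confocal imaging at 488 nm every 30 s. Membrane/cytoplasm mean GFP ratio from 4 μm² regions is normalized to time 0 and read at 5 and 10 min. Three independent experiments, unpaired two-tailed t test.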

[2] = biological target: GFP-tagged PKCθ ΔC1b (Homo sapiens, UniProt Q04759, DEL232-281); details: 100 nM, 1 μM and 10 μM PMA
[3] = biological target: GFP-tagged PKCθ/K240P (Homo sapiens, UniProt Q04759, K240P); details: 1 μM PMA
How it was run: as §1

[4] = biological target: GFP-tagged PKCθ C1b-C1b chimera (Homo sapiens, UniProt Q04759, A164V/A195M/A196N/A207N/D203T/E161R/E178T/F166N/F167Y/F179L/H177G/I197V/I202Q/I206A/K185R/K199H/K200R/K208L/N184A/N194G/P168K/Q169S/Q189K/Q192A/R191D/S174E/T163K/T165Y/V175H/V180L/Y188L); details: response after 100 nM PMA, compared to wild type
How it was run: as §1

[5] = biological target: GFP-tagged PKCθ ΔC1a (Homo sapiens, UniProt Q04759, DEL160-209)
How it was run: as §1

[6] = biological target: GFP-tagged PKCθ/P168K (Homo sapiens, UniProt Q04759, P168K); details: PMA, compared to wild type, not statistically significant
How it was run: as §1

[7] = biological target: GFP-tagged PKCθ C1a-C1a chimera (Homo sapiens, UniProt Q04759, A256N/A264Q/A278I/D263R/E246S/G249H/G266N/H247V/H271K/K235T/K240P/K261Q/L251F/L252V/L260Y/L280K/M267A/N238F/N268A/N279A/Q274I/R233E/R257K/R272K/S241Q/T250E/T275D/V236A/V269I/Y237T/Y239F)
How it was run: as §1

CCCCCCCCCCCCCC(=O)O[C@@H]1[C@@H](C)[C@@]2(O)[C@@H](C=C(CO)C[C@]3(O)C(=O)C(C)=C[C@@H]23)[C@@H]2C(C)(C)[C@]12OC(C)=O [PMA, phorbol 12-myristate 13-acetate]
translocation to the plasma membrane (membrane/cytoplasm ratio) ([1]; 100 nM PMA): little response | translocation to the plasma membrane (membrane/cytoplasm ratio) ([1]; 1 and 10 μM PMA, 5 and 10 min): translocated in a dose dependent manner | translocation to the plasma membrane (membrane/cytoplasm ratio) [2]: complete loss of plasma membrane translocation | translocation to the plasma membrane (membrane/cytoplasm ratio) [3]: modestly decreased translocation | translocation to the plasma membrane (membrane/cytoplasm ratio) [4]: stronger translocation | enhancement of translocation to the plasma membrane ([5]; 100 nM PMA, deletion of C1a versus full length PKCθ): 5 fold | translocation to the plasma membrane (membrane/cytoplasm ratio) ([5]; PMA, compared to wild type): enhanced membrane interaction compared to the wild type | translocation to the plasma membrane (membrane/cytoplasm ratio) [6]: increased translocation | translocation to the plasma membrane (membrane/cytoplasm ratio) ([7]; 1 μM PMA): no translocation | translocation to the plasma membrane (membrane/cytoplasm ratio) ([7]; 10 μM PMA): very small but statistically significant increase in the translocation
